Results as given in ChEMBL document CHEMBL1141286, “Benzochromenones from the marine crinoid Comantheria rotula inhibit hypoxia-inducible factor-1 (HIF-1) in cell-based reporter assays and differentially suppress the growth of certain tumor cell lines” (J Nat Prod, 2007).

Columns and labels:
OVCAR-4 = assay: Growth inhibition of human OVACAR4 cells; type: functional; conditions: for TGI: read-out: Log TGI (converted)
HT-29 = assay: Growth inhibition of human HT29 cells; type: functional; conditions: for CC50: read-out: Log LC50 (the source's name) (converted); for TGI: read-out: Log TGI (converted)
[1] = DPPH radical scavenging activity relative to Trolox; type: functional; parameters: concentration or dose not given beside the values
In short: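 Compounds were made up as DMSO stocks and diluted in isopropanol to a final 10 μM. Each was mixed with DPPH in isopropanol at 10 μM or 30 μM DPPH, and absorbance was read at 515 nm. Scavenging was calculated as [1 − OD515(compound)/OD515(control)] × 100, then expressed as a percentage of Trolox activity. One experiment was run in triplicate.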

HL-60 = assay: Growth inhibition of human HL60 cells; type: functional; conditions: for TGI: read-out: Log TGI (converted)
SK-MEL-5 = assay: Growth inhibition of human SK-MEL5 cells; type: functional; conditions: for TGI: read-out: Log TGI (converted)
UACC-257 = assay: Growth inhibition of human UACC257 cells; type: functional; conditions: for TGI: read-out: Log TGI (converted)
NCI-H460 = assay: Growth inhibition of human NCI-H460 cells; type: functional; conditions: for CC50: read-out: Log LC50 (the source's name) (converted); for TGI: read-out: Log TGI (converted)
IGROV-1 = assay: Growth inhibition of human IGROV1 cells; type: functional; conditions: for CC50: read-out: Log LC50 (the source's name) (converted); for TGI: read-out: Log TGI (converted)
RPMI-8226 = assay: Growth inhibition of human RPMI8226 cells; type: functional
MOLT-4 = assay: Growth inhibition of human MOLT4 cells; type: functional; conditions: for CC50: read-out: Log LC50 (the source's name) (converted)
SF-539 = assay: Growth inhibition of human SF539 cells; type: functional; conditions: for TGI: read-out: Log TGI (converted)
OVCAR-8 = assay: Growth inhibition of human OVACAR8 cells; type: functional; conditions: for TGI: read-out: Log TGI (converted)
TK-10 = assay: Growth inhibition of human TK10 cells; type: functional; conditions: for TGI: read-out: Log TGI (converted)
SK-MEL-2 = assay: Growth inhibition of human SK-MEL2 cells; type: functional; conditions: for TGI: read-out: Log TGI (converted)
[2] = target: Hypoxia inducible factors; HIF-1-alpha, HIF-2-alpha (Homo sapiens, UniProt Q16665+Q99814); assay: Inhibition of HIF1 activation in human T47D cells by TK-luciferase assay; type: cell-based
In short: (§1)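 HIF-1 reporter (pHRE-TK-Luc) assays in transfected PC-3 or T47D cells; HIF-1 induced by hypoxia or by the hypoxia mimetic 1,10-phenanthroline (10 μM); compounds at half-log concentrations; luciferase activity measured; IC50 from experiments in triplicate.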

NCI-H226 = assay: Growth inhibition of human NCI-H226 cells; type: functional; conditions: for CC50: read-out: Log LC50 (the source's name) (converted); for TGI: read-out: Log TGI (converted)
RXF 393 = assay: Growth inhibition of human RXF393 cells; type: functional; conditions: for TGI: read-out: Log TGI (converted)
Malme-3M = assay: Growth inhibition of human MALME-3M cells; type: functional; conditions: for CC50: read-out: Log LC50 (the source's name) (converted); for TGI: read-out: Log TGI (converted)
EKVX = assay: Growth inhibition of human EKVX cells; type: functional; conditions: for CC50: read-out: Log LC50 (the source's name) (converted); for TGI: read-out: Log TGI (converted)
[3] = Inhibition of luciferase at 30 uM
In short: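 Purified recombinant firefly luciferase (QuantiLum, 46.8 μg mL−1) mixed with compound in passive lysis buffer containing BSA (1 mg mL−1); equal volume of luciferase substrate added, light output read; percentage inhibition relative to DMSO control; concentration-response curves up to 30 μM.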

[4] = Inhibition of HIF1 activation in PC3 cells by TK-luciferase assay; type: cell-based; conditions: Homo sapiens, PC-3; in short: as §1
[5] = Inhibition of 1,10-phenanthroline-induced HIF1 activation in PC3 cells by TK-luciferase assay; type: cell-based; conditions: Homo sapiens, PC-3; in short: as §1
A498 = assay: Growth inhibition of human A498 cells; type: functional
HCC 2998 = assay: Growth inhibition of human HCC2998 cells; type: functional
M14 = assay: Growth inhibition of human M14 cells; type: functional
[6] = read-out: Log LC50 (the source's name) (converted)

CCCc1cc(=O)c2c(O)c3c(OC)cc(O)cc3cc2o1
GI50 (OVCAR-4): 26.3 µM
LC50 (OVCAR-4): > 100 µM
TGI (OVCAR-4): > 100 µM
GI50 (HT-29): 18.6 µM
CC50 (HT-29): 72.4 µM
TGI (HT-29): 37.2 µM
Activity [1]: 40%
GI50 (HL-60): 30.9 µM
LC50 (HL-60): > 100 µM
TGI (HL-60): 61.7 µM
GI50 (SK-MEL-5): 14.8 µM
LC50 (SK-MEL-5): 52.5 µM
TGI (SK-MEL-5): 27.5 µM
GI50 (UACC-257): 27.5 µM
LC50 (UACC-257): > 100 µM
TGI (UACC-257): 56.2 µM
GI50 (NCI-H460): 17.8 µM
CC50 (NCI-H460): > 100 µM
TGI (NCI-H460): 42.7 µM
GI50 (IGROV-1): 19.1 µM
CC50 (IGROV-1): > 100 µM
TGI (IGROV-1): 44.7 µM
GI50 (RPMI-8226): 14.5 µM
CC50 (RPMI-8226; [6]): > 100 µM
TGI (RPMI-8226; read-out: Log TGI (converted)): 43.7 µM
CC50 (MOLT-4): > 100 µM
GI50 (SF-539): 19.5 µM
LC50 (SF-539): 81.3 µM
TGI (SF-539): 39.8 µM
GI50 (OVCAR-8): 28.8 µM
LC50 (OVCAR-8): > 100 µM
TGI (OVCAR-8): > 100 µM
GI50 (TK-10): 30.2 µM
LC50 (TK-10): > 100 µM
TGI (TK-10): > 100 µM
GI50 (SK-MEL-2): 18.6 µM
LC50 (SK-MEL-2): 91.2 µM
TGI (SK-MEL-2): 40.7 µM
IC50 [2]: 1.7 µM
GI50 (NCI-H226): 17.8 µM
CC50 (NCI-H226): > 100 µM
TGI (NCI-H226): 45.7 µM
GI50 (RXF 393): 18.2 µM
LC50 (RXF 393): > 100 µM
TGI (RXF 393): 47.9 µM
GI50 (Malme-3M): 25.1 µM
CC50 (Malme-3M): 100 µM
TGI (Malme-3M): 64.6 µM
GI50 (EKVX): 28.8 µM
CC50 (EKVX): > 100 µM
TGI (EKVX): 97.7 µM
inhibition [3]: 48%
IC50 [4]: 1 µM
IC50 [5]: 0.8 µM

CCCc1cc(=O)c2c(OC)c3c(OC)cc(OC)cc3cc2o1
GI50 (OVCAR-4): 81.3 µM
LC50 (OVCAR-4): > 100 µM
TGI (OVCAR-4): > 100 µM
GI50 (A498): 3.47 µM
LC50 (A498): > 100 µM
TGI (A498; read-out: Log TGI (converted)): > 100 µM
GI50 (HT-29): 26.3 µM
CC50 (HT-29): > 100 µM
TGI (HT-29): > 100 µM
GI50 (HCC 2998): > 100 µM
CC50 (HCC 2998; [6]): > 100 µM
TGI (HCC 2998; read-out: Log TGI (converted)): > 100 µM
GI50 (HL-60): 42.7 µM
LC50 (HL-60): > 100 µM
TGI (HL-60): > 100 µM
GI50 (SK-MEL-5): 45.7 µM
LC50 (SK-MEL-5): > 100 µM
TGI (SK-MEL-5): > 100 µM
GI50 (UACC-257): > 100 µM
LC50 (UACC-257): > 100 µM
TGI (UACC-257): > 100 µM
GI50 (NCI-H460): 85.1 µM
CC50 (NCI-H460): > 100 µM
TGI (NCI-H460): > 100 µM
GI50 (IGROV-1): 60.3 µM
CC50 (IGROV-1): > 100 µM
TGI (IGROV-1): > 100 µM
GI50 (MOLT-4): > 100 µM
CC50 (MOLT-4): > 100 µM
TGI (MOLT-4; read-out: Log TGI (converted)): 30.2 µM
GI50 (SF-539): 100 µM
LC50 (SF-539): > 100 µM
TGI (SF-539): > 100 µM
GI50 (OVCAR-8): > 100 µM
LC50 (OVCAR-8): > 100 µM
TGI (OVCAR-8): > 100 µM
GI50 (TK-10): 37.2 µM
LC50 (TK-10): > 100 µM
TGI (TK-10): > 100 µM
GI50 (SK-MEL-2): > 100 µM
LC50 (SK-MEL-2): > 100 µM
TGI (SK-MEL-2): > 100 µM
IC50 [2]: 3.9 µM
GI50 (NCI-H226): > 100 µM
CC50 (NCI-H226): > 100 µM
TGI (NCI-H226): > 100 µM
GI50 (RXF 393): > 100 µM
LC50 (RXF 393): > 100 µM
TGI (RXF 393): > 100 µM
GI50 (Malme-3M): 83.2 µM
CC50 (Malme-3M): > 100 µM
TGI (Malme-3M): > 100 µM
GI50 (EKVX): 100 µM
CC50 (EKVX): > 100 µM
TGI (EKVX): > 100 µM
GI50 (M14): 67.6 µM
LC50 (50% lethal concentration) (M14): 34.7 µM
TGI (M14; read-out: Log TGI (converted)): > 100 µM
IC50 [4]: > 10 µM
IC50 [5]: > 10 µM
